NR3A LBD binder = modulators (binders) of human NR3A ligand-binding domain. NR3A LBD differential scanning fluorimetry, Tm shift; 0% = protein alone, 100% = glycine-bound protein. AID 1259313. Tm shift relative to glycine control, % at 25 µM. hit rate 2.5% among 340,000;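 active = melting temperature shift of at least 10% of the positive control shift, at one fixed dose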
T cruzi repl = blocks replication of Trypanosoma cruzi; T. cruzi beta-gal in NIH3T3, luminescence, 90 h; inhibition, % (test concentration not listed); hit rate 1.4% among 300,000;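 active = mean inhibition across valid replicates above about 55%, limit read from the data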;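 note: signal also drops with host cell toxicity which is not excluded here; 0% = plate median of DMSO wells and 100% = zero luminescence signal; higher percent means less beta-gal luminescence so fewer parasites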
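Read-out: Parasite load inhibition, % | Test system: Mouse NIH/3T3 fibroblasts infected with β-gal-expressing T. cruzi Tulahuen C4 | Amount: 5,000 cells/well | Medium: DMEM, 2% fetal bovine serum | Signal: GalScreen β-gal luminescence, detergent lysis, 60 min | Timing: 3 h attach, ≥90 h co-culture | Also added: Tulahuen C4 trypomastigotes, 5000/well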
CHOP inh = CHOP inhibition in unfolded protein response; hit rate 3.8% among 220,000; AID 2732; inhibition, % at 10 µM; CHO-K1 CHOP-promoter luciferase, tunicamycin-induced, 15-18 h;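 active = compounds that reduced the stress-induced luciferase reporter signal by more than about 70% of percent inhibition, limit read from the data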;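 note: 0% = tunicamycin plus vehicle and 100% = wells without tunicamycin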
CSC inhib = cancer stem cell inhibition. cancer stem cell-like cells viability, luminescence. hit rate 1.1% among 300,000. inhibition, % at 7.5 µM; in the data active = inhibition above about 75%; tested in HMLE shEcad cells
PREPL inh = human PREPL enzyme inhibition; inhibition, % at 5.96 µM; AID 2751; hit rate 0.68% among 320,000; Q4J6C6; recombinant PREPL, fluorescence polarization activity-based probe; in the data active = inhibition above about 43%;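 note: 0% = enzyme with DMSO and 100% = wells lacking enzyme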
Target sequence (Q4J6C6 whole entry, looked up): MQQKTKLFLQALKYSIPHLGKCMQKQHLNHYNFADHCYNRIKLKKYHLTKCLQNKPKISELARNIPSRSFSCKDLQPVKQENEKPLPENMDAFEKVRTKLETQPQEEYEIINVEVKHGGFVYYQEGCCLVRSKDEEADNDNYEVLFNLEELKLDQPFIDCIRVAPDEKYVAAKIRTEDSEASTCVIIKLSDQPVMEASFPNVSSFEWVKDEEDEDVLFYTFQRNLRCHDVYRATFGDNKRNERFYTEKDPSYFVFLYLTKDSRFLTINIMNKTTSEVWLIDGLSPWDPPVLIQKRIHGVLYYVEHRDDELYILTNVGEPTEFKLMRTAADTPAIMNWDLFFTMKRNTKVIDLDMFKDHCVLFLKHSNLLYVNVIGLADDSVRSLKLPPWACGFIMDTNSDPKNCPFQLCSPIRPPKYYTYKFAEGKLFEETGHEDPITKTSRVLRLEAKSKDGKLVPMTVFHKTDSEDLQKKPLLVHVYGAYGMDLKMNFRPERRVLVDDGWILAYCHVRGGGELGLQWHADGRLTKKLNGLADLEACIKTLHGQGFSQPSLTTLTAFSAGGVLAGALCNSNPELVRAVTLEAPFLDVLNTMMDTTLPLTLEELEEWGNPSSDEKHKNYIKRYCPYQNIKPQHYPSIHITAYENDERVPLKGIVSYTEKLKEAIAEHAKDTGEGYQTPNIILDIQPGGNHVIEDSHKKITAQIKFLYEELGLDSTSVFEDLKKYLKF
Beta cell apopt = beta cell apoptosis inhibition | INS-1E cytokine-induced death, ATP luminescence, 48 h; percent of positive-control rescue, neutral wells zero | protection from apoptosis, % (test concentration not listed) | hit rate 0.8% among 300,000 | AID 435005;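 active = Every replicate reaches about 75%, or at least half do and their mean reaches it too, limit read from the data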;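 note: 0% = cytokine-treated negative control wells and 100% = positive control rescue; higher means more ATP so stronger rescue from cytokine killing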
* marks the source's active call; other numbers are inactive results; . = no result given. Most compounds without a hit are left out; they make up all but 6.7% or so of the library.

SMILES	NR3A LBD binder	T cruzi repl	CHOP inh	CSC inhib	PREPL inh	Beta cell apopt
COc1cc(/C=C2\SC(=Nc3cccnc3)NC2=O)cc(OC)c1OC	-0.5	18.6	16.7	49.9	4.3	7.4
CCn1cnc2cc(NC(=O)c3ccc(C)cc3)ccc21	-1.6	-5.2	.	-5.1	4.0	3.0
CCCC(=O)NC(c1ccccc1OC)c1ccc2cccnc2c1O (centres undefined)	-8.5	81.2*	62.3	119.4*	2.4	95.2*
COCc1ccc(C(=O)N2CCCC(N(C)CCc3ccc(OC)c(OC)c3)C2)s1 (centres undefined)	14.4*	46.1	.	-4.2	5.4	0.3
C=CCN(c1ccccc1OC)S(=O)(=O)c1cccc(C(=O)NCC(c2ccc(OC)cc2)N2CCCC2)c1 (centres undefined)	-0.8	.	.	.	.	.
CCCCCCCC(=O)NNC(=O)c1c(O)c2ccccc2n(CCC)c1=O	-5.0	-19.1	4.8	-8.0	-4.8	.
CCN(CC)CCN(C(=O)CCS(=O)(=O)c1ccccc1)c1nc2cc(C)cc(C)c2s1	5.2	72.3*	.	-2.3	3.2	15.3
CCOc1cc(CNCCN2CCOCC2)ccc1OCc1ccccc1Cl	-2.5	55.8*	-7.6	61.2	16.1	7.6
Cc1ccc(/C=N/NC(=O)c2c[nH]c3ccccc23)s1	35.0*	2.9	-28.1	1.8	9.8	9.3
CC1C(=O)OC2C1CCC1(C)CCC(=O)C(C)C21 (centres undefined)	-10.0	54.7*	.	10.0	16.1	-1.8
COc1cccc(C(=O)Oc2c(CN3CCOCC3)cc(Cl)c3cccnc23)c1	-0.4	34.1	-58.3	-7.6	1.1	89.9*
CC(C)Oc1ccc(/C=N/NC(=O)C(CSCc2ccccc2)NC(=O)c2ccc([N+](=O)[O-])cc2)cc1 (centres undefined)	-0.8	19.7	75.6*	14.2	2.8	-14.8
COc1ccccc1C=CC(=O)C=Cc1ccccc1OC	1.3	.	.	.	.	.
C/C(=N/NC(=O)c1cc(C)[nH]n1)c1ccncc1	-0.7	9.4	.	-7.9	6.7	-5.4
COc1cccc(/C=C/C(=O)OCC(=O)Nc2cccc(S(=O)(=O)N3CCOCC3)c2)c1OC	1.9	0.8	8.9	0.6	-6.5	-5.5
CCOc1ccc(CCNC(=O)c2cc(-c3ccccc3)c(N3CCOCC3)s2)cc1OCC	-1.1	25.9	.	7.1	21.3	-6.1
CC(=O)NC(=S)Nc1ccc(S(=O)(=O)Nc2nc(C)cc(C)n2)cc1	-1.0	-3.5	-3.9	-18.5	-2.9	1.3
O=S(=O)(Nc1nc(-c2sccc2Cl)cs1)c1cc(Cl)ccc1Cl	13.7*	16.4	59.7	118.6*	1.2	2.2
CCCCn1nc(C(=O)N2CCN(S(=O)(=O)c3ccccc3)CC2)c2ccccc2c1=O	-0.4	13.6	.	-17.7	8.0	-1.4
CCOc1ccccc1NS(=O)(=O)c1cccc2nsnc12	-7.9	-7.9	14.7	-21.3	-13.4	-11.6
O=C(CSc1n[nH]c(-c2ccncc2)n1)Nc1ccc(F)cc1	-2.3	4.4	.	0.1	0.4	0.5
N#Cc1c2ccc(O)cc2n2ccccc12	5.7	65.3*	55.8	3.6	13.2	5.0
CCS(=O)(=O)Nc1ccc(-c2cc(-c3ccccc3)c3cc(C)ccc3n2)cc1	10.3*	19.5	86.7*	85.2*	-11.4	5.3
C[C@H](CO)N1C[C@H](C)[C@@H](CN(C)S(=O)(=O)c2cn(C)cn2)Oc2c(NS(=O)(=O)c3cn(C)cn3)cccc2C1=O	-0.1	.	.	.	8.8	.
COc1cccc(-c2cc3nc(-c4ccccc4)cc(N4CCCC(O)C4)n3n2)c1 (centres undefined)	9.9	37.0	20.7	90.2*	17.4	13.0
O=C(CSc1nc2ccccc2o1)N1c2ccccc2Sc2ccc(C(F)(F)F)cc21	11.9*	50.1	19.0	20.8	-6.2	2.8
NNC(=O)c1cc(C2CC2)nc2ccc(Br)cc12	2.1	2.5	.	9.0	.	3.1
CCOC(=O)c1sc2ccccc2c1OC(=O)c1ccccc1	14.0*	-21.0	80.8*	7.4	11.0	-2.0
Clc1cccc(COn2c(-c3ccc(Cl)cc3Cl)nc3ncccc32)c1	-9.6	11.9	74.0*	-7.1	4.6	10.1
